Experimental data published in ChEMBL document CHEMBL1147105, “In vitro and in vivo activities of PD 0305970 and PD 0326448, new bacterial gyrase/topoisomerase inhibitors with potent antibacterial activities versus multidrug-resistant gram-positive and fastidious organism groups” (2007).
≈ marks a conversion by molar mass, not a printed value.

Columns and labels:
Type in all cases: functional
[1] = test system: Klebsiella aerogenes; test: Antibacterial activity against Enterobacter aerogenes
Outline: (§1)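 Broth microdilution MIC following CLSI guidelines, in cation-adjusted Mueller-Hinton broth, incubated at 35°C. Recent clinical isolates and reference strains, with identity confirmed by automated and standard microbiological methods. Results reported as MIC range, MIC50 and MIC90.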

[2] = test system: Alloiococcus otitis; test: Antibacterial activity against Alloiococcus otitidis
Outline: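 MIC by broth microdilution following CLSI guidelines, in cation-adjusted Mueller-Hinton broth with 3% lysed horse blood. Incubated at 35°C and read after 48 h. Reported as MIC range, MIC50 and MIC90.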

[3] = test system: Burkholderia cepacia; test: Antibacterial activity against Burkholderia cepacia; outline: as §1
[4] = test system: Legionella pneumophila; test: Antibacterial activity against Legionella pneumophila
Outline: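 Broth microdilution MIC per CLSI guidelines, run in buffered yeast extract α-ketoglutarate broth at 35°C and read after 48 h.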

[5] = test system: Staphylococcus aureus; test: Antibacterial efficacy against ciprofloxacin and methicillin-resistant Staphylococcus aureus SA2017 infected orally dosed CD1 mouse model
Outline: (§2)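 Sepsis model in female CD1 mice (6–8 weeks, 18–22 g). Lethal i.p. challenge (0.5 ml) at ≥100 median lethal doses. Streptococci were given in Todd-Hewitt broth; other organisms were given with 20% hog gastric mucin. A single oral gavage dose (0.5 ml, in 0.5% methylcellulose) was given at the time of challenge. The PD50 (mg/kg) was calculated by probit analysis.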

[6] = test system: Enterobacter cloacae; test: Antibacterial activity against Enterobacter cloacae; outline: as §1
[7] = test system: Klebsiella pneumoniae; test: Antibacterial activity against beta-lactamase positive Klebsiella pneumoniae
Outline: (§3)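 MIC by CLSI broth microdilution for nonfastidious organisms, in cation-adjusted Mueller-Hinton broth incubated at 35°C.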

[8] = test system: Stenotrophomonas maltophilia; test: Antibacterial activity against Stenotrophomonas maltophilia; outline: as §1
[9] = test system: Fusobacterium sp.; test: Antibacterial activity against Fusobacterium sp.
Outline: (§4)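 Anaerobic broth microdilution MIC following CLSI guidelines, in supplemented Brucella broth. Run in an anaerobe chamber under 5% CO2, 5% H2 and 90% N2 at 35°C, and read after 48 h. Reported as MIC range, MIC50 and MIC90.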

[10] = test system: Staphylococcus saprophyticus; test: Antibacterial activity against Staphylococcus saprophyticus; outline: as §1
[11] = test system: Streptococcus salivarius; test: Antibacterial activity against Streptococcus salivarius
Outline: (§5)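 Broth microdilution MIC following CLSI guidelines, in cation-adjusted Mueller-Hinton broth with 3% lysed horse blood. Plates incubated at 35°C. Clinical isolates and reference strains, with identity confirmed by standard microbiological methods.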

[12] = test system: Neisseria meningitidis; test: Antibacterial activity against Neisseria meningitidis
Outline: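 MIC by broth microdilution in gonococcal broth, incubated at 35°C in 5% CO2. Reported as MIC range, MIC50 and MIC90.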

[13] = test system: Listeria monocytogenes; test: Antibacterial activity against Listeria monocytogenes
Outline: (§6)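 Broth microdilution MIC following CLSI guidelines, in cation-adjusted Mueller-Hinton broth containing 3% lysed horse blood, incubated at 35°C. Clinical isolates with identity confirmed. Reported as MIC range, MIC50 and MIC90.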

[14] = test system: Staphylococcus warneri; test: Antibacterial activity against Staphylococcus warneri; outline: as §1
[15] = test system: Streptococcus pneumoniae; test: Antibacterial activity against penicillin-susceptible Streptococcus pneumoniae
Outline: (§7)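 Broth microdilution MIC per CLSI guidelines, incubated at 35°C. Cation-adjusted Mueller-Hinton broth for nonfastidious organisms and staphylococci. Streptococci tested in the same broth with 3% lysed horse blood. Anaerobes tested in supplemented Brucella broth inside an anaerobe chamber (5% CO2, 5% H2, 90% N2), read after 48 h. Strains were mainly recent clinical isolates with confirmed identity.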

[16] = test system: Staphylococcus aureus; test: Antibacterial efficacy against methicillin-resistant Staphylococcus aureus SA1417 infected orally dosed CD1 mouse model; outline: as §2
[17] = test system: Bacteroides thetaiotaomicron; test: Antibacterial activity against Bacteroides thetaiotaomicron; outline: as §4
[18] = test system: Streptococcus viridans; test: Antibacterial activity against Streptococcus viridans; outline: as §5
[19] = test system: Enterococcus faecium; test: Antibacterial activity against VanA-resistant Enterococcus faecium; outline: as §7
[20] = test system: Proteus mirabilis; test: Antibacterial activity against Proteus mirabilis; outline: as §1
[21] = test system: Peptostreptococcus anaerobius; test: Antibacterial activity against Peptostreptococcus anaerobius; outline: as §4
[22] = test system: Staphylococcus epidermidis; test: Antibacterial activity against oxacillin-susceptible Staphylococcus epidermidis; outline: as §3
[23] = test system: Clostridioides difficile; test: Antibacterial activity against Clostridium difficile; outline: as §4
[24] = test system: Staphylococcus aureus; test: Antibacterial efficacy against methicillin-susceptible Staphylococcus aureus UC76 infected orally dosed CD1 mouse model; details: UC76, po; outline: as §2
[25] = test system: Prevotella corporis; test: Antibacterial activity against Prevotella corporis; outline: as §4
[26] = test system: Pseudomonas aeruginosa; test: Antibacterial activity against Pseudomonas aeruginosa; outline: as §1
[27] = test system: Enterococcus faecalis; test: Antibacterial efficacy against Enterococcus faecalis MGH2 infected orally dosed CD1 mouse model; outline: as §2
[28] = test system: Streptococcus pneumoniae; test: Antibacterial activity against penicillin-resistant Streptococcus pneumoniae; outline: as §7
[29] = test system: Morganella morganii; test: Antibacterial activity against Morganella morganii; outline: as §1
[30] = test system: Prevotella sp.; test: Antibacterial activity against Prevotella sp.; outline: as §4
[31] = test system: Peptoniphilus asaccharolyticus; test: Antibacterial activity against Peptostreptococcus asaccharolyticus; outline: as §4
[32] = test system: Streptococcus pyogenes; test: Antibacterial activity against Streptococcus pyogenes; outline: as §5
[33] = test system: Parabacteroides distasonis; test: Antimicrobial activity against Bacteroides distasonis
Outline: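 Anaerobic broth microdilution MIC following CLSI guidelines, in supplemented Brucella broth. Incubated at 35°C in a chamber under 5% CO2, 5% H2 and 90% N2. Read after 48 h.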

[34] = test system: Streptococcus pyogenes; test: Antibacterial efficacy against Streptococcus pyogenes C203 infected orally dosed CD1 mouse model; details: C203, po; outline: as §2
[35] = test system: Streptococcus pneumoniae; test: Antibacterial activity against levofloxacin-resistant Streptococcus pneumoniae; outline: as §7
[36] = test system: Streptococcus agalactiae; test: Antibacterial activity against Streptococcus agalactiae; outline: as §6
[37] = test system: Klebsiella pneumoniae; test: Antibacterial activity against Klebsiella pneumoniae; outline: as §1
[38] = test system: Staphylococcus aureus; test: Antibacterial activity against oxacillin-resistant Staphylococcus aureus; outline: as §7
[39] = test system: Enterococcus faecalis; test: Antibacterial activity against VanA-resistant Enterococcus faecalis; outline: as §7

Compound: Cc1c(N2CC[C@@H]([C@H](C)N)C2)c(F)cc2c(=O)n(N)c(=O)n(C3CC3)c12
- MIC50 [1]: 4 µg/mL (≈ 11.1 µM)
- MIC90 [1]: 8 µg/mL (≈ 22.1 µM)
- MIC50 [2]: 0.004 µg/mL (≈ 0.0111 µM)
- MIC90 [2]: 0.008 µg/mL (≈ 0.0221 µM)
- MIC50 [3]: 32 µg/mL (≈ 88.5 µM)
- MIC90 [3]: 64 µg/mL (≈ 177 µM)
- MIC50 [4]: 0.25 µg/mL (≈ 0.692 µM)
- MIC90 [4]: 0.25 µg/mL (≈ 0.692 µM)
- MIC [5]: 0.25 µg/mL (≈ 0.692 µM)
- ED50 ([5]; read-out: PD50): 23 mg/kg
- MIC50 [6]: 1 µg/mL (≈ 2.77 µM)
- MIC90 [6]: 4 µg/mL (≈ 11.1 µM)
- MIC50 [7]: 2 µg/mL (≈ 5.53 µM)
- MIC90 [7]: 8 µg/mL (≈ 22.1 µM)
- MIC50 [8]: 8 µg/mL (≈ 22.1 µM)
- MIC90 [8]: 64 µg/mL (≈ 177 µM)
- MIC [9]: 0.06 µg/mL (≈ 0.166 µM)
- MIC50 [10]: 0.06 µg/mL (≈ 0.166 µM)
- MIC90 [10]: 0.125 µg/mL (≈ 0.346 µM)
- MIC50 [11]: 0.03 µg/mL (≈ 0.083 µM)
- MIC90 [11]: 0.03 µg/mL (≈ 0.083 µM)
- MIC50 [12]: 0.25 µg/mL (≈ 0.692 µM)
- MIC90 [12]: 0.5 µg/mL (≈ 1.38 µM)
- MIC50 [13]: 0.125 µg/mL (≈ 0.346 µM)
- MIC90 [13]: 0.25 µg/mL (≈ 0.692 µM)
- MIC [14]: 0.06 µg/mL (≈ 0.166 µM)
- MIC50 [15]: 0.03 µg/mL (≈ 0.083 µM)
- MIC90 [15]: 0.03 µg/mL (≈ 0.083 µM)
- MIC [16]: 0.25 µg/mL (≈ 0.692 µM)
- ED50 ([16]; read-out: PD50): 2.5 mg/kg
- MIC50 [17]: 4 µg/mL (≈ 11.1 µM)
- MIC90 [17]: 16 µg/mL (≈ 44.3 µM)
- MIC50 [18]: 0.03 µg/mL (≈ 0.083 µM)
- MIC90 [18]: 0.03 µg/mL (≈ 0.083 µM)
- MIC50 [19]: 1 µg/mL (≈ 2.77 µM)
- MIC90 [19]: 2 µg/mL (≈ 5.53 µM)
- MIC50 [20]: 1 µg/mL (≈ 2.77 µM)
- MIC90 [20]: 2 µg/mL (≈ 5.53 µM)
- MIC [21]: 0.03 µg/mL (≈ 0.083 µM)
- MIC [22]: 0.06 µg/mL (≈ 0.166 µM)
- MIC50 [23]: 0.5 µg/mL (≈ 1.38 µM)
- MIC90 [23]: 2 µg/mL (≈ 5.53 µM)
- MIC [24]: 0.06 µg/mL (≈ 0.166 µM)
- ED50 ([24]; read-out: PD50): 1.9 mg/kg
- MIC50 [25]: 0.25 µg/mL (≈ 0.692 µM)
- MIC90 [25]: 1 µg/mL (≈ 2.77 µM)
- MIC50 [26]: 4 µg/mL (≈ 11.1 µM)
- MIC90 [26]: 32 µg/mL (≈ 88.5 µM)
- MIC [27]: 0.125 µg/mL (≈ 0.346 µM)
- ED50 ([27]; read-out: PD50): 19 mg/kg
- MIC50 [28]: 0.03 µg/mL (≈ 0.083 µM)
- MIC90 [28]: 0.03 µg/mL (≈ 0.083 µM)
- MIC50 [29]: 2 µg/mL (≈ 5.53 µM)
- MIC90 [29]: 8 µg/mL (≈ 22.1 µM)
- MIC50 [30]: 0.25 µg/mL (≈ 0.692 µM)
- MIC90 [30]: 1 µg/mL (≈ 2.77 µM)
- MIC [31]: 0.03 µg/mL (≈ 0.083 µM)
- MIC50 [32]: 0.03 µg/mL (≈ 0.083 µM)
- MIC90 [32]: 0.03 µg/mL (≈ 0.083 µM)
- MIC50 [33]: 4 µg/mL (≈ 11.1 µM)
- MIC90 [33]: 16 µg/mL (≈ 44.3 µM)
- MIC [34]: 0.015 µg/mL (≈ 0.0415 µM)
- ED50 ([34]; read-out: PD50): 0.7 mg/kg
- MIC50 [35]: 0.03 µg/mL (≈ 0.083 µM)
- MIC90 [35]: 0.06 µg/mL (≈ 0.166 µM)
- MIC50 [36]: 0.03 µg/mL (≈ 0.083 µM)
- MIC90 [36]: 0.03 µg/mL (≈ 0.083 µM)
- MIC50 [37]: 2 µg/mL (≈ 5.53 µM)
- MIC90 [37]: 4 µg/mL (≈ 11.1 µM)
- MIC50 [38]: 0.125 µg/mL (≈ 0.346 µM)
- MIC90 [38]: 0.25 µg/mL (≈ 0.692 µM)
- MIC [39]: 0.125 µg/mL (≈ 0.346 µM)
